Experiment [1] deals with Mus musculus. The experiment in a line: Anticonvulsant activity in NMRI mouse assessed as pentylenetetrazole-induced clonic seizure threshold at 20 mg/kg, ip administered 60 mins before pentylenetetrazole challenge. Format: functional. Conditions: route intraperitoneal. The method in brief: (§1)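 Male NMRI mice (24-30 g), at least eight per group, each used once. Compounds dispersed in 0.5% CMC and given i.p. in 10 ml/kg, 60 min before PTZ. PTZ (0.5% in saline) infused i.v. into the tail vein at 0.5 ml/min in unrestrained animals until forelimb clonus then full body clonus. Threshold = minimal PTZ dose (mg/kg) for clonic seizure, expressed as % and compared with CMC group; mean ± SEM.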

Experiment [2] has as its system Mus musculus. Description: Anticonvulsant activity in NMRI mouse assessed as pentylenetetrazole-induced clonic seizure threshold at 10 mg/kg, ip administered 60 mins before pentylenetetrazole challenge. The class given is functional. To be noted: route intraperitoneal. Put shortly:
as §1

Experiment [3] relates to Mus musculus. Description: Anticonvulsant activity in NMRI mouse assessed as pentylenetetrazole-induced clonic seizure threshold at 5 mg/kg, ip administered 60 mins before pentylenetetrazole challenge. Conditions: route intraperitoneal. Format: functional. Put shortly: as §1
A short description of experiment [4]: Displacement of [3H]flumazenil from GABAA/BZD receptor in Sprague-Dawley rat cortical membrane after 35 mins by competition binding assay. Put shortly:
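Cortex from male Sprague-Dawley rats (300-350 g), homogenized in Tris-HCl, washed, and preincubated 30 min at 37°C; membranes stored at -20°C and used within 1-15 days. 100 µg membrane protein incubated with 8.6×10^-5 nmole [3H]-flumazenil plus increasing test ligand in 50 mM Tris-HCl pH 7.4 (0.5 mL), 30°C, 35 min. Stopped by centrifugation. Excess diazepam defined nonspecific binding. Triplicates; IC50 = 50% inhibition of specific binding.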

These results are taken from ChEMBL document CHEMBL3120050, “Synthesis, receptor affinity and effect on pentylenetetrazole-induced seizure threshold of novel benzodiazepine analogues: 3-Substituted 5-(2-phenoxybenzyl)-4H-1,2,4-triazoles and 2-amino-5-(phenoxybenzyl)-1,3,4-oxadiazoles” (Bioorg Med Chem, 2014).

Turning to `CSc1nnc(Cc2ccc(Cl)cc2Oc2ccccc2Cl)[nH]1`, the figures for the Activity in experiment [1], in experiment [2] and in experiment [3] were 169.89%, 131.61% and 125.02%, respectively. Further, the half-inhibitory concentration (IC50) in experiment [4] was 2.52 nM. This molecule also registered a Kd in experiment [4] of 1.54 nM.

In experiment [4], `CN1C(=O)CN=C(c2ccccc2)c2cc(Cl)ccc21` [DIAZEPAM] came in with an IC50 of 2.86 nM and a dissociation constant (Kd) of 1.75 nM.

As to `S=c1[nH]nc(Cc2ccc(Cl)cc2Oc2ccccc2Cl)[nH]1`, the Activity in experiment [1] stood at 158.77%; in experiment [2] it was 138.87%; in experiment [3], 124.08%. Also, the 50% inhibitory concentration (IC50) in experiment [4] was determined as 1.78 nM. The molecule further gave a Kd in experiment [4] of 1.09 nM.

On to `Clc1ccc(Cc2nnc(SCc3ccccc3)[nH]2)c(Oc2ccccc2Cl)c1`, for which the Activity is 128.77% in experiment [1], 122.18% in experiment [2] and 112.52% in experiment [3]. In experiment [4], this molecule registered an IC50 of 2.23 nM. Also, the dissociation constant (Kd) in experiment [4] came out at 1.36 nM.

For the molecule `Fc1ccccc1Oc1cc(Cl)ccc1Cc1nnc(SCc2ccccc2)[nH]1`, the Activity in experiment [1] is 178.53%; in experiment [2] it was 168.6%; in experiment [3], 165.66%. In addition, the IC50 in experiment [4] came to 0.892 nM. In experiment [4], this molecule yielded a Kd of 0.544 nM.

For the molecule `CCSc1nnc(Cc2ccc(Cl)cc2Oc2ccccc2Cl)[nH]1`, the Activity in experiment [1] is reported as 173.98%; in experiment [2], 139.99%; in experiment [3], 133.58%. Further, in experiment [4], the IC50 amounted to 1.63 nM. Further, the affinity in experiment [4], expressed as Kd, was 1 nM.

Consider `CCCSc1nnc(Cc2ccc(Cl)cc2Oc2ccccc2Cl)[nH]1`, for which the figures for the Activity in experiment [1], in experiment [2] and in experiment [3] were 134.09%, 125.29% and 117.68%, respectively. In experiment [4], this molecule came in with a 50% inhibitory concentration (IC50) of 1.35 nM. The affinity in experiment [4], expressed as Kd, was 0.82 nM.

Take `CCCSc1nnc(Cc2ccc(Cl)cc2Oc2ccccc2F)[nH]1`: the Activity in experiment [1] is given as 133.41%; in experiment [2], 127.32%; in experiment [3] it was 119.45%. In experiment [4], this molecule came in with an IC50 of 1.97 nM. In experiment [4], this molecule had a Kd of 1.21 nM.

For the molecule `CSc1nnc(Cc2ccc(Cl)cc2Oc2ccccc2F)[nH]1`, the figures for the Activity in experiment [1], in experiment [2] and in experiment [3] were 135.53%, 121.41% and 110.43%, respectively. Moreover, in experiment [4], the IC50 came out at 3.78 nM. Besides, in experiment [4], the Kd worked out at 2.32 nM.

Take `CCOc1nnc(Cc2ccc(Cl)cc2Oc2ccccc2F)[nH]1`: the Activity is listed as 138.25% in experiment [1], 115.67% in experiment [2] and 110.82% in experiment [3]. This molecule also returned an IC50 in experiment [4] of 2.07 nM. The Kd in experiment [4] turned out to be 1.26 nM.

Consider `CCOc1nnc(Cc2ccccc2Oc2ccccc2)[nH]1`, for which the Activity in experiment [1] is 143.52%; in experiment [2], 125.79%; in experiment [3] it was 122.56%. The molecule further yielded an IC50 in experiment [4] of 3.49 nM. This molecule gave a Kd in experiment [4] of 2.14 nM.

`CCSc1nnc(Cc2ccc(Cl)cc2Oc2ccccc2F)[nH]1`: the Activity is given as 141.4% in experiment [1], 144.44% in experiment [2] and 125.52% in experiment [3]. The IC50 in experiment [4] is 1.32 nM. Also, the Kd in experiment [4] worked out at 0.8 nM.

Take `CSc1nnc(Cc2ccccc2Oc2ccccc2)[nH]1`: the Activity in experiment [1] amounted to 147.06%; in experiment [2] it was 132.83%; in experiment [3] it was 120.26%. In experiment [4], the concentration for half-maximal inhibition (IC50) was determined as 1.38 nM. In experiment [4], this molecule came in with a Kd of 0.84 nM.

`Fc1ccccc1Oc1cc(Cl)ccc1Cc1n[nH]c(=S)[nH]1`: in experiment [4], the 50% inhibitory concentration (IC50) turned out to be 1.36 nM and the dissociation constant (Kd) is 0.836 nM.

As for `Nc1nnc(Cc2ccc(Cl)cc2Oc2ccccc2Cl)o1`, the Activity stood at 170.25% in experiment [1], 132.44% in experiment [2] and 125.22% in experiment [3]. Also, the IC50 in experiment [4] was 1.75 nM. In addition, the dissociation constant (Kd) in experiment [4] was 1.1 nM.

Regarding `S=c1[nH]nc(Cc2ccccc2Oc2ccccc2)[nH]1`, the Activity in experiment [1] is 160.47%; in experiment [2], 141.88%; in experiment [3], 126.2%. In experiment [4], the IC50 came to 3.1 nM. Moreover, the Kd in experiment [4] was 1.9 nM.

As for `Nc1nnc(Cc2ccc(Cl)cc2Oc2ccccc2F)o1`, the Activity in experiment [1] was found to be 154.23%; in experiment [2], 128.95%; in experiment [3], 111.61%. This molecule also yielded an IC50 in experiment [4] of 1.89 nM. Besides, in experiment [4], the Kd is 1.16 nM.

Regarding `CCCSc1nnc(Cc2ccccc2Oc2ccccc2)[nH]1`, the Activity in experiment [1] amounted to 157.5%; in experiment [2], 139.38%; in experiment [3] it was 127.77%. In experiment [4], this molecule registered an IC50 of 1.24 nM. The molecule also gave an equilibrium dissociation constant (Kd) in experiment [4] of 0.75 nM.

Consider `Nc1nnc(Cc2ccccc2Oc2ccccc2)o1`, for which the Activity stood at 174.36% in experiment [1], 142.52% in experiment [2] and 131.63% in experiment [3]. This molecule also showed an IC50 in experiment [4] of 1.9 nM. Further, the dissociation constant (Kd) in experiment [4] is 1.17 nM.

For the molecule `c1ccc(CSc2nnc(Cc3ccccc3Oc3ccccc3)[nH]2)cc1`, the Activity in experiment [1] amounted to 143.4%; in experiment [2], 139.21%; in experiment [3], 129.27%. Also, the IC50 in experiment [4] came to 2.07 nM. Moreover, in experiment [4], the dissociation constant Kd was 1.27 nM.

Regarding `CCOc1nnc(Cc2ccc(Cl)cc2Oc2ccccc2Cl)[nH]1`, the Activity amounted to 134.63% in experiment [1], 122.29% in experiment [2] and 120.06% in experiment [3]. The molecule also showed a concentration for half-maximal inhibition (IC50) in experiment [4] of 2.13 nM. In addition, binding in experiment [4] was put at a Kd of 1.3 nM.

In the case of `CCSc1nnc(Cc2ccccc2Oc2ccccc2)[nH]1`, the results for the Activity in experiment [1], in experiment [2] and in experiment [3] were 168.55%, 141.9% and 132.47%, respectively.
